Source: ChEMBL document CHEMBL1147105, “In vitro and in vivo activities of PD 0305970 and PD 0326448, new bacterial gyrase/topoisomerase inhibitors with potent antibacterial activities versus multidrug-resistant gram-positive and fastidious organism groups” (2007)

Tests used:
Assay type in all cases: functional
Streptococcus mitis = test: Antibacterial activity against Streptococcus mitis
Method in brief: (§1)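 Broth microdilution MIC following CLSI guidelines, in cation-adjusted Mueller-Hinton broth with 3% lysed horse blood. Plates incubated at 35°C. Clinical isolates and reference strains, with identity confirmed by standard microbiological methods.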

[1] = tested on: Fusobacterium necrophorum; test: Antibacterial activity against Fusobacterium necrophorum
Method in brief: (§2)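 Anaerobic broth microdilution MIC following CLSI guidelines, in supplemented Brucella broth. Run in an anaerobe chamber under 5% CO2, 5% H2 and 90% N2 at 35°C, and read after 48 h. Reported as MIC range, MIC50 and MIC90.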

Streptococcus pyogenes = test: Antibacterial activity against Streptococcus pyogenes; method in brief: as §1
Enterococcus faecium = test: Antibacterial activity against VanA-resistant Enterococcus faecium
Method in brief: (§3)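 Broth microdilution MIC per CLSI guidelines, incubated at 35°C. Cation-adjusted Mueller-Hinton broth for nonfastidious organisms and staphylococci. Streptococci tested in the same broth with 3% lysed horse blood. Anaerobes tested in supplemented Brucella broth inside an anaerobe chamber (5% CO2, 5% H2, 90% N2), read after 48 h. Strains were mainly recent clinical isolates with confirmed identity.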

Acinetobacter sp. = test: Antibacterial activity against Acinetobacter sp.
Method in brief: (§4)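 Broth microdilution MIC following CLSI guidelines, in cation-adjusted Mueller-Hinton broth, incubated at 35°C. Recent clinical isolates and reference strains, with identity confirmed by automated and standard microbiological methods. Results reported as MIC range, MIC50 and MIC90.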

Shigella dysenteriae = test: Antibacterial activity against Shigella dysenteriae
Haemophilus influenzae = test: Antibacterial activity against beta-lactamase positive Haemophilus influenzae
Method in brief: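 Broth microdilution MIC following CLSI guidelines, in Haemophilus test medium at 35°C.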

Streptococcus sanguinis = test: Antibacterial activity against Streptococcus sanguis; method in brief: as §1
Fusobacterium sp. = test: Antibacterial activity against Fusobacterium sp.; method in brief: as §2
Neisseria gonorrhoeae = test: Antibacterial activity against Neisseria gonorrhoeae
Method in brief: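 MIC by broth microdilution in gonococcal broth, incubated at 35°C in 5% CO2. Reported as MIC range, MIC50 and MIC90.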

Legionella pneumophila = test: Antibacterial activity against Legionella pneumophila
Method in brief: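 Broth microdilution MIC per CLSI guidelines, run in buffered yeast extract α-ketoglutarate broth at 35°C and read after 48 h.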

Shigella flexneri = test: Antibacterial activity against Shigella flexneri; method in brief: as §4
Streptococcus pneumoniae [2] = test: Antibacterial activity against penicillin-intermediate resistant Streptococcus pneumoniae; method in brief: as §3
Serratia marcescens = test: Antibacterial activity against Serratia marcescens; method in brief: as §4
Streptococcus pneumoniae [3] = test: Antibacterial activity against levofloxacin-resistant Streptococcus pneumoniae; method in brief: as §3
Corynebacterium jeikeium = test: Antibacterial activity against Corynebacterium jeikeium
Method in brief: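 Broth microdilution MIC following CLSI guidelines, in cation-adjusted Mueller-Hinton broth containing 3% lysed horse blood, incubated at 35°C. Clinical isolates with identity confirmed. Reported as MIC range, MIC50 and MIC90.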

Enterococcus faecalis [4] = test: Antibacterial activity against VanB-resistant Enterococcus faecalis; method in brief: as §3
[5] = tested on: Prevotella melaninogenica; test: Antibacterial activity against Prevotella melaninogenica; method in brief: as §2
Bacteroides ovatus = test: Antibacterial activity against Bacteroides ovatus; method in brief: as §2
Cutibacterium acnes = test: Antibacterial activity against Propionibacterium acnes
Streptococcus pneumoniae [6] = test: Antibacterial activity against penicillin-resistant Streptococcus pneumoniae; method in brief: as §3
Prevotella sp. = test: Antibacterial activity against Prevotella sp.; method in brief: as §2
Enterococcus faecalis [7] = test: Antibacterial activity against VanA-resistant Enterococcus faecalis; method in brief: as §3
Enterococcus faecalis [8] = test: Antibacterial activity against Enterococcus faecalis; method in brief: as §3

C[C@H]1NCc2cc(-c3ccc4c(=O)c(C(=O)O)cn(C5CC5)c4c3OC(F)F)ccc21 [GARENOXACIN]
2 µg/mL: MIC90 (Streptococcus pneumoniae [3]) | MIC50 (Enterococcus faecalis [4]) | MIC50 (Bacteroides ovatus) | MIC90 (Cutibacterium acnes) | MIC (Enterococcus faecalis [7]) | MIC50 (Enterococcus faecalis [8])
4 µg/mL: MIC90 (Bacteroides ovatus)
8 µg/mL: MIC50 (Enterococcus faecium) | MIC90 (Serratia marcescens) | MIC90 (Enterococcus faecalis [4])
0.004 µg/mL: MIC50 (Neisseria gonorrhoeae) | MIC90 (Neisseria gonorrhoeae)
1 µg/mL: MIC50 (Serratia marcescens) | MIC50 (Streptococcus pneumoniae [3]) | MIC90 [5] | MIC50 (Cutibacterium acnes) | MIC90 (Prevotella sp.)
0.125 µg/mL: MIC50 (Streptococcus mitis) | MIC [1] | MIC50 (Streptococcus pyogenes) | MIC50 (Acinetobacter sp.) | MIC90 (Shigella dysenteriae) | MIC50 (Streptococcus sanguinis) | MIC (Fusobacterium sp.) | MIC90 (Shigella flexneri) | MIC90 (Streptococcus pneumoniae [6])
16 µg/mL: MIC90 (Enterococcus faecium) | MIC90 (Acinetobacter sp.)
0.015 µg/mL: MIC50 (Haemophilus influenzae)
0.03 µg/mL: MIC50 (Shigella dysenteriae) | MIC90 (Haemophilus influenzae) | MIC50 (Shigella flexneri) | MIC50 (Streptococcus pneumoniae [6])
0.008 µg/mL: MIC90 (Legionella pneumophila)
0.002 µg/mL: MIC50 (Legionella pneumophila)
0.25 µg/mL: MIC90 (Streptococcus mitis) | MIC90 (Streptococcus pyogenes) | MIC90 (Streptococcus sanguinis) | MIC50 (Streptococcus pneumoniae [2]) | MIC90 (Streptococcus pneumoniae [2]) | MIC50 (Corynebacterium jeikeium) | MIC90 (Corynebacterium jeikeium) | MIC50 [5] | MIC50 (Prevotella sp.)
